This is a sample that favours compounds with a hit; in the whole collection about 1.8% have one here.
SKN-1 inh: blocks SKN-1 activity in C. elegans | C. elegans VP596 Pgst-4::GFP/RFP ratio, acrylamide-induced, 24 h | inhibition, % at 21.8 µM | hit rate 0.49% among 360,000 | AID 624304;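 active = interference check ratio from 0.5 to 1.5 plus GFP to RFP signal ratio inhibition reaching or exceeding a fixed threshold, cut at about 30% in these data, passing the limit was not always enough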
MIN6 prolif: inducers of beta-cell replication in MIN6 cells; proliferation, % at 10 µM; AID 2380; MIN6 cells proliferation, ATPlite luminescence, 48 h; cells starved in 0.2% serum; 100% = growth in 10% serum; hit rate 0.29% among 330,000;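 active = compounds whose signal lies at least 3.5 SD above the mean of all wells on their plate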;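 note: 0% = DMSO-treated cells in low-serum medium and 100% = 10% serum control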
MsrA act: activates bovine MsrA enzyme; AID 602163; purified bovine MsrA, absorbance read-out; activation, % at 10.6 µM; hit rate 0.3% among 360,000; in the data active = activation above about 7.5%;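 note: 0% = vehicle and 100% = reference activator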
MT1-MMP act inh: MT1-MMP (human) activation inhibition; P50281; AID 651647; hit rate 0.061% among 360,000; GFP/RFP ratio change, % at 20 µM; HT1080 RFP-PRO-GFP cells, GFP/RFP ratio fluorescence, overnight; percent of plate control window, DMSO zero;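 active = GFP/RFP ratio change of at least 30% with cell ATP level not reduced by more than half and red fluorescence within 50% of control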
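Assay system: HT1080 cells carrying an RFP-PRO-GFP reporter | Dosing: Single dose of 20 µM compound, 1% DMSO final | Incubation: Cells overnight before dosing, compound overnight, 37 °C, 5% CO2 | Evaluation: GFP/RFP fluorescence ratio | Control set: DMSO and RFP-L50D-GFP cell wells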
MsrA inh: inhibits bovine methionine sulfoxide reductase A; purified bovine MsrA, absorbance read-out; inhibition, % at 15.5 µM; hit rate 0.75% among 360,000; in the data active = inhibition above about 4.5%;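 note: 0% = vehicle wells with enzyme and 100% = reference inhibitor wells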
DAGLB inh: diacylglycerol lipase beta (human) inhibition | inhibition, % at 5.17 µM | Q8NCG7 | HEK293T DAGLB membrane lysate, EnzChek fluorogenic substrate | hit rate 0.059% among 340,000; in the data active = inhibition above about 34%;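 note: 0% = enzyme with vehicle and 100% = wells lacking enzyme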
Target sequence (Q8NCG7 whole entry, looked up): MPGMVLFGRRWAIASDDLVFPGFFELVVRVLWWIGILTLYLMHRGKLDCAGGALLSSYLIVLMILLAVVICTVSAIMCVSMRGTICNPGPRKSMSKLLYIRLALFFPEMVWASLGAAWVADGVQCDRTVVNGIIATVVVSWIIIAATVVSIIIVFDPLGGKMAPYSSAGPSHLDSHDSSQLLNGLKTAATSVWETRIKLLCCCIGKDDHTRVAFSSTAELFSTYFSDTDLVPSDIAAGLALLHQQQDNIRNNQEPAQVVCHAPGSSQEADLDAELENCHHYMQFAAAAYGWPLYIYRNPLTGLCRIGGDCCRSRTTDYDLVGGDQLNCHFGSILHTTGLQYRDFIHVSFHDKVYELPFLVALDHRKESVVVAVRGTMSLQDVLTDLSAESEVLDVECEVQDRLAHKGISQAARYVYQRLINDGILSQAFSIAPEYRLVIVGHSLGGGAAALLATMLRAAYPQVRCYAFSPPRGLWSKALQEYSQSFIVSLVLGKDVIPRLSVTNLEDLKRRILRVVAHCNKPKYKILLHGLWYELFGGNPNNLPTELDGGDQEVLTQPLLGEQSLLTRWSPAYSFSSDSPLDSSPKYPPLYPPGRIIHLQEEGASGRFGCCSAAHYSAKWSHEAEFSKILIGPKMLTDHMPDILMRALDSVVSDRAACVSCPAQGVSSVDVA
* marks the source's active call; other numbers are inactive results.

COC(=O)C1C(OC(=O)c2ccccc2)CC2CCC1[N+]2(C)C (stereo not drawn) was read as MsrA inh -1.
Screening COC(=O)C12OCC34C(CC5C(C)=C(O)C(=O)CC5(C)C3C(O)C1O)OC(=O)C(OC(=O)/C=C(\C)C(C)C)C24 (stereo not drawn) returned SKN-1 inh 56*, MsrA act 1, MT1-MMP act inh -43, MsrA inh 1 and DAGLB inh 2.
`COc1ccccc1CNC(=O)CCC(=O)N1C[C@H]2C[C@@H](C1)c1cccc(=O)n1C2` gave SKN-1 inh 2, MIN6 prolif -2, MsrA act -4, MT1-MMP act inh -3, MsrA inh 0 and DAGLB inh 6.
Screening CCC1(c2ccc(C)cc2)C(=O)NC(=S)NC1=O returned SKN-1 inh 7, MsrA act -3, MT1-MMP act inh -1 and MsrA inh -1.
For CCn1c(O)c(C(=O)CC2NCCc3ccccc32)c(=O)n(CC)c1=S (stereo not drawn) the results were SKN-1 inh 51*, MIN6 prolif 1, MsrA act -3, MT1-MMP act inh -17 and DAGLB inh 0.
O=C(CN1CCOCC1)c1cccc2ccccc12 was read as SKN-1 inh 38*, MIN6 prolif 3, MsrA act -5, MT1-MMP act inh -6, MsrA inh -1 and DAGLB inh 3.
`CCOC(=O)c1c(C=O)c2ccccc2n1Cc1ccccc1F` gave SKN-1 inh 0, MIN6 prolif -4, MsrA act -3, MT1-MMP act inh -4, MsrA inh 4.6* and DAGLB inh -10.
`CCN(CC)c1ccc(/C=C2/C(=O)NC(=O)N(Cc3ccco3)C2=O)cc1` gave SKN-1 inh 42, MIN6 prolif -1, MsrA act -10, MT1-MMP act inh -44, MsrA inh 4.6* and DAGLB inh 4.
`CCOc1ccc(-n2c(-c3cccs3)nc3ccccc3c2=O)cc1` gave SKN-1 inh 14, MIN6 prolif -3, MsrA act -2, MT1-MMP act inh -4, MsrA inh 1 and DAGLB inh -5.
Screening C[CH2][Hg][S]c1ccccc1C(=O)O returned SKN-1 inh 38*, MIN6 prolif -8, MsrA act -8, MT1-MMP act inh 9, MsrA inh 4 and DAGLB inh -1.
`N#CC1C(C#N)C2CCC1C1C2N1c1ccccc1` (stereo not drawn) gave SKN-1 inh 2, MsrA act -12, MT1-MMP act inh 0, MsrA inh -1 and DAGLB inh 3.
`CCn1nc(-c2cccs2)nc2c(=O)n(C)c(=O)nc1-2` gave SKN-1 inh 1, MsrA act 59*, MT1-MMP act inh -15 and DAGLB inh -28.
O=C(N/N=C/c1c(O)n(Cc2ccccc2)c(=O)[nH]c1=O)c1ccccc1O was read as SKN-1 inh 37*, MIN6 prolif 3, MsrA act -8, MT1-MMP act inh 10, MsrA inh 4.6* and DAGLB inh 10.
`O=C1NC(=S)NC(=O)C1=Cc1ccc2c(c1)CCN2CCCCl` gave SKN-1 inh 38*, MIN6 prolif -4, MsrA act -3 and MT1-MMP act inh -2.
Screening O=C(CN1CCOCC1)c1ccc(Br)cc1 returned SKN-1 inh -9, MIN6 prolif -4, MsrA act -2, MT1-MMP act inh 5, MsrA inh 0 and DAGLB inh -1.
`COC(=O)C1=C(c2ccc(OC(F)(F)F)cc2)C[C@@H]2CC[C@H]1N2C(=O)NCCOc1ccc(OC)cc1` gave SKN-1 inh 20, MIN6 prolif -5, MsrA act -1, MT1-MMP act inh -1, MsrA inh 10.0* and DAGLB inh -2.
O=c1[nH]c(=O)n(-c2ccccc2)c(O)c1/C=C1/C(c2ccccc2)=Nc2ccccc21 was read as SKN-1 inh 36*, MIN6 prolif -4, MsrA act -3, MT1-MMP act inh -4, MsrA inh 2 and DAGLB inh 4.
CC1=NCCc2c1[nH]c1cc(O)ccc21 was read as SKN-1 inh -15, MIN6 prolif -2, MsrA act -7, MT1-MMP act inh -50, MsrA inh 2 and DAGLB inh -55.
`CCn1c(O)c(C=Nc2ccc(N3CCOCC3)cc2)c(=O)n(CC)c1=S` gave SKN-1 inh 86, MIN6 prolif -2, MsrA act 0, MT1-MMP act inh -30, MsrA inh 1 and DAGLB inh 1.
For COc1ccc(Cn2c(O)c(/C=N/NC(=O)c3ccncc3)c(=O)[nH]c2=O)cc1 the results were SKN-1 inh 16, MIN6 prolif -1, MsrA act -6, MT1-MMP act inh -3, MsrA inh 4 and DAGLB inh 4.
For COc1ccc(Cn2c(O)c(/C=N/NC(=O)c3ccccc3)c(=O)[nH]c2=O)cc1 the results were SKN-1 inh 3, MIN6 prolif 1, MsrA act -8, MT1-MMP act inh 5, MsrA inh 4.5* and DAGLB inh 1.
For Cc1ccccc1N1C(=O)NC(=O)/C(=C\c2ccc3c(c2)CCCN3Cc2ccccc2)C1=O the results were SKN-1 inh 14, MIN6 prolif 2, MsrA act -4, MT1-MMP act inh -4, MsrA inh 1 and DAGLB inh 3.
`Cc1ccc(/C=C2\C(=O)NC(=S)N(c3ccc(F)cc3)C2=O)s1` gave SKN-1 inh 36*, MIN6 prolif -6, MsrA act -2, MT1-MMP act inh -7, MsrA inh 1 and DAGLB inh 7.
For Cc1c(C=O)c2ccccc2n1Cc1ccccc1F the results were SKN-1 inh 5, MIN6 prolif 0, MsrA act -3, MT1-MMP act inh -6, MsrA inh 2 and DAGLB inh -2.
Screening CCN(CC)c1ccc(/C=C2\C(=O)NC(=O)N(CC3CCCO3)C2=O)cc1 (stereo not drawn) returned SKN-1 inh 42*, MIN6 prolif 1, MsrA act -7, MT1-MMP act inh -3, MsrA inh 4 and DAGLB inh 1.
NC(Cc1ccccc1Cl)c1nn[nH]n1 (stereo not drawn) was read as SKN-1 inh 23, MsrA act -1, MT1-MMP act inh -1, MsrA inh -1 and DAGLB inh 0.
`COc1ccc2c3c([nH]c2c1)C(C)=NCC3` gave SKN-1 inh 11, MIN6 prolif 5, MsrA act 11*, MT1-MMP act inh -18, MsrA inh 4 and DAGLB inh 6.
`Cc1ccc(N2C(=O)NC(=O)C3(Cc4ccccc4N4CCCC43)C2=O)cc1` (stereo not drawn) gave SKN-1 inh 59*, MIN6 prolif -3, MsrA act -2, MT1-MMP act inh -10, MsrA inh 0 and DAGLB inh 3.
Screening COC(=O)N(c1ccccc1)P(=O)(Oc1ccccc1)Oc1ccccc1 returned SKN-1 inh 3, MIN6 prolif -1, MsrA act -1, MT1-MMP act inh -1, MsrA inh -1 and DAGLB inh 1.

High-throughput results: PubChem BioAssay, several laboratories
